We go through 25 molecules from ChEMBL document CHEMBL2046437, “In vitro stability and in vivo anti-inflammatory efficacy of synthetic jasmonates” (Bioorg Med Chem, 2012).

Active and inactive are the calls of the source. The rule behind the calls is not given here.

Data set [1] deals with RAW264.7. Description: Selectivity index, ratio of TC50 for mouse RAW264.7 cells to EC50 for antiinflammatory activity in LPS-activated mouse RAW264.7 cells. It counts as functional.
In data set [2] the test system is RAW264.7. Description: Antiinflammatory activity in LPS-activated mouse RAW264.7 cells assessed as inhibition of nitric oxide production incubated for 24 hrs by ELISA. The note with it: RAW264.7, 24 h, in the assay text read “by Griess reagent method” for “by ELISA”. It counts as functional, cell-based. The procedure, abridged: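 RAW264.7 macrophages (DMEM, 10% FBS, penicillin/streptomycin, 37 °C, 5% CO2) treated with LPS plus compounds for 24 h. Nitrite in supernatant measured by Griess reagent (10 min, room temperature, dark), absorbance 540 nm, quantified against sodium nitrite standard curve. EC50 reported from triplicate experiments, mean ± SD.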
A general note: In an ELISA, binding on a coated surface is turned into a signal by an enzyme label.

Data set [3] in a line: Cytotoxicity in mouse RAW264.7 cells after 24 hrs by MTT assay. Format: cell-based. The conditions noted are these: read-out: TC50. The procedure, abridged: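 RAW264.7 cells in DMEM with 10% FBS were treated for 24 h, then incubated with MTT for 4 h. Formazan was dissolved in DMSO for 30 min and absorbance read at 540 nm. TC50 reported as mean ± SD of triplicate experiments.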
In general terms: Tetrazolium assays rely on reduction of a dye to a coloured formazan, in cell work by metabolically active cells.

Data set [4] is described as follows: Stability in presence of porcine liver esterase assessed as esterase-mediated compound hydrolysis by measuring ratio of intact compounds and their corresponding acids in pH 7.4 phosphate buffer at 37 degC at 30 mins post incubation by RP-HPLC. The note with it: pig, isolated protein, pH 7.4, 0.5 h. Format: ADME. The procedure, abridged: (§1)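 About 0.5 mg ester was incubated with 50 µL porcine liver esterase stock in 0.01 M phosphate buffer (pH 7.4, 1 mL) plus 10 µL acetone at 37 °C. Intact ester/acid peak-area ratio given as mean ± SD of two experiments.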

The nature of data set [5]: Stability in presence of porcine liver esterase assessed as esterase-mediated compound hydrolysis by measuring ratio of intact compounds and their corresponding acids in pH 7.4 phosphate buffer at 37 degC at 60 mins post incubation by RP-HPLC. It counts as ADME. The conditions noted are these: pig, isolated protein, pH 7.4, 1 h. The procedure, abridged:
as §1

In data set [6] the test system is Rattus norvegicus. Nature of the data set: Antiinflammatory activity in Sprague-Dawley rat assessed as inhibition of carrageenan-induced paw edema at 50 mg/kg, ip dosed 30 mins before carrageenan challenge measured at 24 hrs post carrageenan challenge. Format: functional. The procedure, abridged: (§2)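 Male Sprague–Dawley rats (140–160 g, 5 weeks old) received a single intraperitoneal dose in 5% cremophor/5% ethanol in PBS, with vehicle as control. 30 min later, 0.1 mL of 1% carrageenan in saline was injected subplantar into the right hind paw, with saline in the left. Paw volume was measured by plethysmometer at 0, 0.5, 1, 2, 4, 6 and 24 h.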

In data set [7] the test system is Rattus norvegicus. Nature of the data set: Antiinflammatory activity in Sprague-Dawley rat assessed as inhibition of carrageenan-induced paw edema at 50 mg/kg, ip dosed 30 mins before carrageenan challenge measured before 6 hrs post carrageenan challenge. Format: functional, organism-based. Also on record: dose 50 mg/kg. The procedure, abridged:
as §2

In data set [8] the test system is Rattus norvegicus. Nature of the data set: Antiinflammatory activity in Sprague-Dawley rat assessed as inhibition of carrageenan-induced paw edema at 50 mg/kg, ip dosed 30 mins before carrageenan challenge. It counts as functional, organism-based. The arrangement: dose 50 mg/kg. In a few lines: as §2
(The carrageenan paw model is a standard test of acute inflammation.)

Data set [9] has as its system Rattus norvegicus. Nature of the data set: Antiinflammatory activity in Sprague-Dawley rat assessed as inhibition of carrageenan-induced paw edema at 25 mg/kg, ip dosed 30 mins before carrageenan challenge measured before 6 hrs post carrageenan challenge. The arrangement: dose 25 mg/kg. Format: functional, organism-based. The procedure, abridged:
as §2

Data set [10] relates to Rattus norvegicus. Description: Antiinflammatory activity in Sprague-Dawley rat assessed as inhibition of carrageenan-induced paw edema at 25 mg/kg, ip dosed 30 mins before carrageenan challenge measured at 24 hrs post carrageenan challenge. Format: functional. The note with it: route intraperitoneal. In a few lines:
as §2

Usually EC50 stands for the concentration giving half of the maximal effect. With `CC/C=C\C[C@H]1C(=O)C=C[C@H]1CC(=O)OCCC`, the Ratio was determined as 1 in the data set on RAW264.7 [1] and 0 in [4]. The EC50 with RAW264.7 [2] was determined as 23 µM. In addition, the CC50 at 24 h in data set [3] was 35 µM.
On to `CC/C=C\C[C@H]1C(=O)C=C[C@H]1CC(=O)OCCOCCOCCO`, for which the Ratio is 4 in the data set with RAW264.7 [1], 3.5 in data set [5] and 7.6 in data set [4]. For the same molecule, in the data set with RAW264.7 [2], the half-maximal effective concentration (EC50) came out at 42 µM. Besides, the CC50 at 24 h in data set [3] worked out at 162 µM.
Consider `CC/C=C\C[C@H]1C(=O)C(Cl)=C[C@H]1CC(=O)OC1CCCCC1`, for which the Ratio with RAW264.7 [1] was found to be 14.9. Also, the EC50 in the data set on RAW264.7 [2] worked out at 0.65 µM. Also, the CC50 at 24 h in [3] came out at 9.69 µM.
For the molecule `CC/C=C\C[C@H]1C(=O)C=C[C@H]1CC(=O)OCCOC`, the results for the Ratio (in the data set with RAW264.7 [1]; in data set [5]; in data set [4]) were 6, 0 and 0.1, respectively. In the data set with RAW264.7 [2], the concentration for a half-maximal effect (EC50) amounted to 27 µM. Besides, in data set [3], the CC50 at 24 h was determined as 160 µM.
The inhibition in vivo is the percentage by which the read-out fell short of the control. For `CC/C=C\C[C@H]1C(=O)C(Cl)=C[C@H]1CC(=O)OCCO`, in the data set with Rattus norvegicus [6] (route intraperitoneal), the inhibition in vivo at 50 mg/kg came to 62.4%. Also, the Ratio with RAW264.7 [1] was found to be 10.8. Also, the EC50 in the data set with RAW264.7 [2] was found to be 0.58 µM. In addition, in data set [3], the CC50 at 24 h amounted to 6.25 µM. For the same molecule, the outcome in the data set with Rattus norvegicus [7] was inactive. Moreover, the result with Rattus norvegicus [8] was Active.
For `CC/C=C\C[C@H]1C(=O)C=C[C@H]1CC(=O)OC(C)COC` (stereo not given in full), the Ratio is 7 in the data set with RAW264.7 [1], 0.2 in data set [5] and 0.5 in data set [4]. Besides, the concentration for a half-maximal effect (EC50) in the data set with RAW264.7 [2] worked out at 23 µM. Further, the CC50 at 24 h in data set [3] was found to be 161 µM.
Taken in the same sequence, the figures for `CC/C=C\C[C@H]1C(=O)C=C[C@H]1CC(=O)OCc1ccccc1` were 1, 0, 0.2, 20 µM and 31 µM.
On the same counts, the results for `CC/C=C\C[C@H]1C(=O)C=C[C@H]1CC(=O)OC(C)c1ccccc1` (stereo not given in full) are 2, 0.4, 1.4, 18 µM and 31 µM.
In the case of `COc1ccc2c(c1)c(CC(=O)O)c(C)n2C(=O)c1ccc(Cl)cc1` [INDOMETHACIN], the result in the data set on Rattus norvegicus [9] was Active. Besides, the inhibition in vivo at 25 mg/kg with Rattus norvegicus [10] was 57.1%.
Take `CC/C=C\C[C@H]1C(=O)C=C[C@H]1CC(=O)Oc1ccccc1`: the Ratio with RAW264.7 [1] is given as 5; in data set [4] it was 0. The EC50 with RAW264.7 [2] was 33 µM. The CC50 at 24 h in data set [3] was 158 µM.
On to `CC/C=C\C[C@H]1C(=O)C=C[C@H]1CC(=O)OCCO`, for which the results for the Ratio (with RAW264.7 [1]; in data set [5]; in data set [4]) were 7, 0.7 and 1.7, respectively. In addition, the EC50 in the data set on RAW264.7 [2] worked out at 24 µM. In addition, in data set [3], the CC50 at 24 h turned out to be 161 µM.
As to `CC/C=C\C[C@H]1C(=O)C(Cl)=C[C@H]1CC(=O)OC(C)(C)C`, in the data set on Rattus norvegicus [6], the inhibition entry was “Active”. Also, the Ratio with RAW264.7 [1] is 13.9. Besides, the EC50 with RAW264.7 [2] was 0.83 µM. For the same molecule, the CC50 at 24 h in data set [3] was 11.5 µM. Besides, the outcome in the data set on Rattus norvegicus [7] was inactive. In the data set with Rattus norvegicus [8], the result was Active.
Regarding `CC/C=C\C[C@H]1C(=O)C=C[C@H]1CC(=O)Oc1ccc(O)cc1`, the Ratio came to 2 with RAW264.7 [1] and 0 in [4]. Also, in the data set on RAW264.7 [2], the EC50 was 23 µM. Moreover, the CC50 at 24 h in data set [3] was determined as 49 µM.
For the molecule `CC/C=C\C[C@H]1C(=O)C=C[C@H]1CC(=O)OCCCC`, the Ratio in the data set on RAW264.7 [1] amounted to 1; in data set [4] it was 0. Further, the EC50 in the data set with RAW264.7 [2] came out at 23 µM. The CC50 at 24 h in data set [3] was 31 µM.
Taken in the same sequence, the figures for `CC/C=C\C[C@H]1C(=O)C=C[C@H]1CC(=O)OCCCCC` were 1, 0, 25 µM and 37 µM.
With `CC/C=C\C[C@H]1C(=O)C=C[C@H]1CC(=O)OC(C)CC` (stereo not given in full), the Ratio stood at 2 in the data set on RAW264.7 [1], 0.1 in data set [5] and 0.4 in data set [4]. The EC50 in the data set with RAW264.7 [2] is 22 µM. Also, the CC50 at 24 h in data set [3] stood at 53 µM.
Taken in the same sequence, the figures for `CC/C=C\C[C@H]1C(=O)C=C[C@H]1CC(=O)OCCOCCOCCOC` were 5, 0, 0.3, 35 µM and 163 µM.
In the case of `CC/C=C\C[C@H]1C(=O)C=C[C@H]1CC(=O)OC(C)(C)C`, the values for the Ratio (with RAW264.7 [1]; in [5]; in data set [4]) were 1, 9.8 and 11.2, respectively. Besides, the EC50 in the data set with RAW264.7 [2] turned out to be 20 µM. In data set [3], the CC50 at 24 h worked out at 33 µM.
On the same counts, the results for `CC/C=C\CC1C(=O)C=CC1CC(=O)OC` (stereo not given) are 7, 0, 0.1, 19 µM and 140 µM.
On to `CC/C=C\C[C@H]1C(=O)C=C[C@H]1CC(=O)OCC`, for which the Ratio in the data set with RAW264.7 [1] was found to be 7; in [4], 0. In addition, the EC50 in the data set with RAW264.7 [2] was found to be 20 µM. The CC50 at 24 h in data set [3] worked out at 146 µM.
As for `CC/C=C\C[C@H]1C(=O)C=C[C@H]1CC(=O)OCCOCCO`, the Ratio came to 5 with RAW264.7 [1], 3.1 in [5] and 5.9 in data set [4]. The EC50 in the data set with RAW264.7 [2] is 36 µM. Moreover, in data set [3], the CC50 at 24 h is 166 µM.
Consider `CC/C=C\C[C@H]1C(=O)C=C[C@H]1CC(=O)Oc1ccccc1OC`, for which the Ratio in the data set with RAW264.7 [1] is given as 5; in data set [4], 0. In the data set on RAW264.7 [2], the EC50 turned out to be 32 µM. In addition, the CC50 at 24 h in [3] worked out at 161 µM.
Consider `CC/C=C\C[C@H]1C(=O)C=C[C@H]1CC(=O)OCCOCCOC`, for which the Ratio came to 5 with RAW264.7 [1], 0 in data set [5] and 0.3 in [4]. In the data set on RAW264.7 [2], the EC50 was determined as 33 µM. Besides, in data set [3], the CC50 at 24 h came out at 161 µM.
In the case of `CC/C=C\C[C@H]1C(=O)C=C[C@H]1CC(=O)OC(C)C`, the Ratio with RAW264.7 [1] is on record as 3; in data set [5], 0.1; in [4], 0.5. For the same molecule, in the data set with RAW264.7 [2], the EC50 turned out to be 20 µM. The CC50 at 24 h in data set [3] stood at 58 µM.
Taken in the same sequence, the figures for `CC/C=C\C[C@H]1C(=O)C=C[C@H]1CC(=O)OC1CCCCC1` were 2, 1.1, 4.1, 22 µM and 31 µM.
